Columns and labels:
Rattus norvegicus [1] = test: Dose normalized AUC in Sprague-Dawley rat at 3 mg/kg, po; assay type: ADME, organism-based; set-up: dose 3 mg/kg, route oral; conditions: in vivo
Procedure, shortened: (§1)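 Fasted male Sprague–Dawley rats (n = 3 per route) were dosed with 1.5 mg/mL solutions in PEG300/water or DMSO/PEG300/water, either 1.0 mg/kg iv via femoral-vein cannula or 3.0 mg/kg by oral gavage. Blood was sampled at 5 min (iv only), 15 and 30 min, and 1, 2, 4, 6 and 8 h. Plasma levels were measured by LC–MS/MS after acetonitrile protein precipitation.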

[2] = Plasma clearance in Sprague-Dawley rat at 3 mg/kg, po and 1 mg/kg, iv; assay type: ADME, organism-based; procedure, shortened: as §1
[3] = Half life in Sprague-Dawley rat at 3 mg/kg, po and 1 mg/kg, iv; assay type: ADME, organism-based; conditions: in vivo; procedure, shortened: as §1
hERG (KCNH2) = hERG (KCNH2) (Homo sapiens, UniProt Q12809); test: Displacement of [35S]-MK0499 from human ERG expressed in HEK293 cell membranes at 10 uM after 2 hrs by liquid scintillation counting analysis relative to control; conditions: membranes of HEK293 cells that express human ERG, probe [35S]-MK0499
Chain of hERG (KCNH2) (Q12809 whole entry): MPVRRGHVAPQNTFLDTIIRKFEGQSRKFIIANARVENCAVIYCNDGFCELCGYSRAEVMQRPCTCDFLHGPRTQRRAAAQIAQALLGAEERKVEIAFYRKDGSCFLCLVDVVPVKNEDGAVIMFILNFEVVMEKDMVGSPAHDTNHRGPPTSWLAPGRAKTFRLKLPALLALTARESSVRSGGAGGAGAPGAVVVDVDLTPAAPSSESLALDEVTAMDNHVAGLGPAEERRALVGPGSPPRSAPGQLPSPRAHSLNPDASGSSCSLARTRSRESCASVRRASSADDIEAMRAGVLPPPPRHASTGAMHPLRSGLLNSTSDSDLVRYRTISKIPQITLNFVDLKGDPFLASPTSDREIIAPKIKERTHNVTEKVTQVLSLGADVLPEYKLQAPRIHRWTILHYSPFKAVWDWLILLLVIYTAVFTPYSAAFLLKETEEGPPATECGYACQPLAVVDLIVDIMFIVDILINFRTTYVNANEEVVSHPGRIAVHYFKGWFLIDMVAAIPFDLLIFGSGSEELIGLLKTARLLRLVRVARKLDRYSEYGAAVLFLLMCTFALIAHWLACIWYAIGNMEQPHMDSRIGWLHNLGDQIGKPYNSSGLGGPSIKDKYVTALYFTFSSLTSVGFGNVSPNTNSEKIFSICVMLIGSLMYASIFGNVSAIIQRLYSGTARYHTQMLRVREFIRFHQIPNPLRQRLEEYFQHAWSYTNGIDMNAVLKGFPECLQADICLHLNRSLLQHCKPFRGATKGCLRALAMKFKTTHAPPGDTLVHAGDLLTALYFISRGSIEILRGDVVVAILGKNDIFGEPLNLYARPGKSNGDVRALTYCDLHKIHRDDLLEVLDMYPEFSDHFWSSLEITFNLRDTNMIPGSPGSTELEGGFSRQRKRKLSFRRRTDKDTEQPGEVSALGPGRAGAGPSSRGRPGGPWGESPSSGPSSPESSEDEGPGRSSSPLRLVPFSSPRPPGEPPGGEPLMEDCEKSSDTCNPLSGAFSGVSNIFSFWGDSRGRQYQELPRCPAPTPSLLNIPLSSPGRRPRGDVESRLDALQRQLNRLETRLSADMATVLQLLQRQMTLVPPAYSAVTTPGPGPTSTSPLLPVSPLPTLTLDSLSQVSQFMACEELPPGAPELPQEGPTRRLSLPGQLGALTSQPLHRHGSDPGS
Procedure, shortened: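 hERG binding assay measuring displacement of 35S-labelled MK-0499, a known hERG blocker.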

[4] = Oral bioavailability in Sprague-Dawley rat at 3 mg/kg; assay type: ADME, organism-based; conditions: in vivo; procedure, shortened: as §1
[5] = biological target: Sodium channel protein type 9 subunit alpha (Homo sapiens, UniProt Q15858); test: Inhibition of human NaV1.7 channel expressed in HEK293 cells by FRET assay; assay type: cell-based
Chain of Sodium channel protein type 9 subunit alpha (Q15858 whole entry): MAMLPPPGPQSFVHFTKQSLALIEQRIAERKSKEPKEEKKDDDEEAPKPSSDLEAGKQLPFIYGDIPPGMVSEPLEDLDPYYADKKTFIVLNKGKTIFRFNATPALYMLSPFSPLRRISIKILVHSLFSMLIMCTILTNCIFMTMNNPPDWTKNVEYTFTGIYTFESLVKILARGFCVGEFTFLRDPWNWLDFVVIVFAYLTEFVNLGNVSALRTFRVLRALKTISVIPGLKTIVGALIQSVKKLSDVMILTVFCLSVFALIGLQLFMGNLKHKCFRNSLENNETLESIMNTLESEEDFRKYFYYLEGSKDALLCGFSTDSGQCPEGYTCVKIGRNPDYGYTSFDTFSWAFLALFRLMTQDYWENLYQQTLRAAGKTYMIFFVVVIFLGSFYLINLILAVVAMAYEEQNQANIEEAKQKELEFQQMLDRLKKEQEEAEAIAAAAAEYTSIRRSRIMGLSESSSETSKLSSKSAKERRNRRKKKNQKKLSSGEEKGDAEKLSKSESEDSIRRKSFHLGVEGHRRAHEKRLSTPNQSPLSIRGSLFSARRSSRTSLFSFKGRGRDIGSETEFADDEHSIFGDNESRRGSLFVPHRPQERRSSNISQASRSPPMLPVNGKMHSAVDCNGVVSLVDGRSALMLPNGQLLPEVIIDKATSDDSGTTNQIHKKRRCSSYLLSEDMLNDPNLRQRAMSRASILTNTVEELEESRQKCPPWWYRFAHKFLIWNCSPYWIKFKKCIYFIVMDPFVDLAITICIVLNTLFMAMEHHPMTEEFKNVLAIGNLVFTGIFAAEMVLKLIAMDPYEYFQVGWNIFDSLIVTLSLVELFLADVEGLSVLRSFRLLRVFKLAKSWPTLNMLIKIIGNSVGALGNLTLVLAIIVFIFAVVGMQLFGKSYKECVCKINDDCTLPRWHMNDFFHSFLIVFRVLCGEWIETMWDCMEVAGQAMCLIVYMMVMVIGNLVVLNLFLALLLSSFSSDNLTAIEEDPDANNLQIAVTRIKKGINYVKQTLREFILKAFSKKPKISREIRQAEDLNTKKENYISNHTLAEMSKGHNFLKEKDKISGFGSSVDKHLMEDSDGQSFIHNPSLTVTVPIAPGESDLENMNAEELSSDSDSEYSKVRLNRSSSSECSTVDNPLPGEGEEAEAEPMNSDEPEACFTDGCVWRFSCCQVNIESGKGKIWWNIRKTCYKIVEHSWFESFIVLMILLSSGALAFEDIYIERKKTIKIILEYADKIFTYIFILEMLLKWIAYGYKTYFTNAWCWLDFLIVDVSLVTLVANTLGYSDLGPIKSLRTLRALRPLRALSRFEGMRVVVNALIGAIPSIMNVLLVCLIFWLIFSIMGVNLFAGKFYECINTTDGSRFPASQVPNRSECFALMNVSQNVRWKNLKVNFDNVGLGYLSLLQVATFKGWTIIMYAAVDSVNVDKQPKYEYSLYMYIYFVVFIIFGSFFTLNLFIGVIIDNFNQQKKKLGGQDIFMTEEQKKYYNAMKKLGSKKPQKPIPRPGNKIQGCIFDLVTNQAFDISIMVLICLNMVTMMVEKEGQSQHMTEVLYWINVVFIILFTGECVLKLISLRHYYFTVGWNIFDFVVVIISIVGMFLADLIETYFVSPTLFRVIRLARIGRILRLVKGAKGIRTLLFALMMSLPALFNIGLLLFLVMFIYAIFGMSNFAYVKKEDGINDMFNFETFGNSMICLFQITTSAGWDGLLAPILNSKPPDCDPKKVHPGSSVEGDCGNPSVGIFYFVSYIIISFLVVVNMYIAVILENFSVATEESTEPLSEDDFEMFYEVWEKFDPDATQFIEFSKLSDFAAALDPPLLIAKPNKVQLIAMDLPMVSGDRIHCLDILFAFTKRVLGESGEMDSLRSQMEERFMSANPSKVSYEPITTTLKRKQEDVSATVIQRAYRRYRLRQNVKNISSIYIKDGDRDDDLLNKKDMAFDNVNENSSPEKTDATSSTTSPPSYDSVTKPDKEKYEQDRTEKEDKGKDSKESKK
Procedure, shortened: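 HEK293 cells stably expressing human Nav1.7. Channel block was read in a functional membrane-potential assay based on FRET between two membrane-associated dyes; IC50 determined.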

Rattus norvegicus [6] = test: Neurotoxicity in rat assessed as reduction in latency time at => 30 mg/kg, po after 2 hrs by rotarod test relative to vehicle-treated control; assay type: toxicity, organism-based; set-up: dose 30 mg/kg, route oral; scale not given: the % may be the effect or the level left; conditions: in vivo
Procedure, shortened: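 Rats trained on rotarod 3 min at 10 rpm; single oral dose of test compound or vehicle (30 or 100 mg/kg); tested at 2 and 4 h post-dose with speed at 10 rpm for 60 s then accelerated to 60 rpm; time to fall after start of acceleration recorded. Significant impairment defined as >20% reduction in latency time.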

Rattus norvegicus [7] = test: Analgesic activity in po dosed rat spinal nerve ligation neuropathic pain model assessed as reversal of allodynia measured at 2 to 4 hrs; assay type: functional
Procedure, shortened: (§2)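 Rat spinal nerve ligation model. Seven days after surgery, rats received a single oral dose (3, 10 or 30 mg/kg) of test agent or vehicle. Tactile allodynia was scored at 2, 4, 8 and 24 h post-dose with calibrated von Frey filaments using an up-down paradigm. Threshold is the force giving a 50% withdrawal rate. %MPE = (post-compound − post-SNL)/(pre-SNL − post-SNL) × 100, where 100% is full reversal.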

Rattus norvegicus [8] = test: Analgesic activity in rat spinal nerve ligation neuropathic pain model assessed as reversal of allodynia at 30 mg/kg, po measured at 2 hrs relative to control; assay type: functional; procedure, shortened: as §2

Compound | AUC/dose (Rattus norvegicus [1]) [µM·h/mg/kg] | clearance [2] [mL/min/kg] | half-life [3] [h] | inhibition at 2 h, 10 µM (hERG (KCNH2)) [%] | bioavailability [4] [%] | IC50 [5] [nM] | Activity (Rattus norvegicus [6]) [%] | ED50 (Rattus norvegicus [7]) [mg/kg] | Activity (Rattus norvegicus [8]) [%]
CC(C)N1C(=O)[C@H](NC(=O)[C@@H](Cc2ccccc2OC(F)(F)F)NC(=O)OC(C)(C)C)CCc2cc(Cl)ccc21 | 0.71 | – | – | – | – | – | – | – | –
CC(C)N1C(=O)[C@H](NC(=O)[C@@H](Cc2ccccc2F)NC(=O)C2CC2C(F)(F)F)CCc2c(F)c(F)cc(F)c21 (stereo partly drawn) | 0.79 | 23 | 2.2 | 2 | 62 | 137 | – | – | –
CC(C)N1C(=O)[C@H](NC(=O)[C@@H](Cc2ccccc2OC(F)(F)F)NC(=O)OC(C)(C)C)CCc2ccccc21 | 0.31 | – | – | – | – | – | – | – | –
CC(C)N1C(=O)[C@H](NC(=O)[C@@H](Cc2ccccc2F)NC(=O)c2ccc(F)cc2C(F)(F)F)CCc2cc(C(F)(F)F)ccc21 | 0.6 | 33 | 2.5 | 10 | 75 | 359 | – | – | –
CC(C)N1C(=O)[C@H](NC(=O)[C@@H](Cc2ccccc2F)NC(=O)c2ccccn2)CCc2c(F)c(F)cc(F)c21 | – | – | – | 22 | – | 443 | – | – | –
CC1CC1N1C(=O)[C@H](NC(=O)[C@@H](Cc2ccccc2F)NC(=O)c2ccc(F)cc2C(F)(F)F)CCc2c(F)c(F)cc(F)c21 (stereo partly drawn) | – | – | – | 44 | – | 131 | – | – | –
CC(C)N1C(=O)[C@H](NC(=O)[C@@H](Cc2ccccc2OC(F)(F)F)NC(=O)OC(C)(C)C)CCc2ccc(F)cc21 | 0.2 | 29 | 2.5 | 26 | 20 | 18 | – | – | –
CC(C)N1C(=O)[C@H](NC(=O)[C@@H](Cc2ccccc2F)NC(=O)c2ccc(F)cc2C(F)(F)F)CCc2c(F)c(F)cc(F)c21 | 1 | 19 | 5.6 | 20 | 68 | 103 | – | – | –
O=C(N[C@H](Cc1ccccc1F)C(=O)N[C@@H]1CCc2c(F)c(F)cc(F)c2N(C2CC2)C1=O)c1ccc(F)cc1C(F)(F)F | – | – | – | 31 | – | 85 | – | – | –
CC(C)N1C(=O)[C@H](NC(=O)[C@@H](Cc2ccccc2F)NC(=O)c2ccccc2C(F)(F)F)CCc2c(F)c(F)cc(F)c21 | – | – | – | 10 | – | 229 | – | – | –
CC(C)N1C(=O)[C@H](NC(=O)[C@@H](Cc2ccccc2OC(F)(F)F)NC(=O)OC(C)(C)C)CCc2c(F)c(F)cc(F)c21 | – | – | – | 24 | – | 67 | – | – | –
CC1CC1N1C(=O)[C@H](NC(=O)[C@@H](Cc2ccccc2F)NC(=O)C2CC2C(F)(F)F)CCc2c(F)c(F)cc(F)c21 (stereo partly drawn) | – | – | – | 54 | – | 101 | – | – | –
CC(C)N1C(=O)[C@H](NC(=O)[C@@H](Cc2ccccc2OC(F)(F)F)NC(=O)OC(C)(C)C)CCc2cc(C(F)(F)F)ccc21 | 0.41 | 39 | 1.9 | 7 | 59 | 181 | – | – | –
CC(C)N1C(=O)[C@H](NC(=O)[C@@H](Cc2ccccc2F)NC(=O)c2ccc(F)cc2C(F)(F)F)CCc2cc(Cl)cc(F)c21 | 0.93 | 21 | 1.9 | 17 | 74 | 260 | – | – | –
CC(C)N1C(=O)[C@H](NC(=O)[C@@H](Cc2ccccc2OC(F)(F)F)NC(=O)OC(C)(C)C)CCc2cc(F)cc(F)c21 | 0.54 | 17 | 2.7 | 21 | 30 | 57 | – | – | –
CC(C)N1C(=O)[C@H](NC(=O)[C@@H](Cc2ccccc2OC(F)(F)F)NC(=O)OC(C)(C)C)CCc2ccc(C(F)(F)F)cc21 | 0.22 | 26 | 1.3 | 19 | 21 | 494 | – | – | –
CC(C)N1C(=O)[C@H](NC(=O)[C@@H](Cc2ccccc2F)NC(=O)c2ccc(F)cc2C(F)(F)F)CCc2cc(F)ccc21 | 0.45 | 36 | 1.7 | 36 | 56 | 254 | – | – | –
CC(C)N1C(=O)[C@H](NC(=O)[C@@H](Cc2ccccc2OC(F)(F)F)NC(=O)OC(C)(C)C)CCc2cc(F)ccc21 | 0.66 | 16 | 2.3 | 24 | 35 | 34 | – | – | –
CC(C)N1C(=O)[C@H](NC(=O)[C@@H](Cc2ccccc2F)NC(=O)c2ccc(F)cc2C(F)(F)F)CCc2cc(F)cc(F)c21 | 0.42 | 21 | 1.9 | 34 | 31 | 264 | – | – | –
CC(C)N1C(=O)[C@H](NC(=O)[C@@H](Cc2ccccc2OC(F)(F)F)NC(=O)OC(C)(C)C)CCc2cccc(F)c21 | 0.39 | 21 | 2.7 | 24 | 27 | 70 | – | – | –
CC(C)N1C(=O)[C@H](NC(=O)[C@@H](Cc2ccccc2F)NC(=O)c2ccc(F)cc2C(F)(F)F)CCc2cc(Cl)ccc21 | 0.58 | – | – | – | – | – | – | – | –
NCC1(CC(=O)O)CCCCC1 [GABAPENTIN] | – | – | – | – | – | – | > 20 | 50 | 36
Cc1cccc(C)c1OCC(C)N (stereo not drawn) [MEXILETINE] | – | – | – | – | – | – | – | 45 | 42
CC1CC1C(=O)N[C@H](Cc1ccccc1F)C(=O)N[C@@H]1CCc2c(F)c(F)cc(F)c2N(C(C)C)C1=O (stereo partly drawn) | 0.44 | 35 | 0.8 | 0 | 47 | 103 | – | – | –

Reference: ChEMBL document CHEMBL2390921, “A novel benzazepinone sodium channel blocker with oral efficacy in a rat model of neuropathic pain” (Bioorg Med Chem Lett, 2013)
